Source: ChEMBL document CHEMBL1255475, “Mutant prevention concentrations of four carbapenems against gram-negative rods” (2010)
In brackets after ≈: the same amount, converted by molar mass.

Columns and labels:
Format in all cases: functional
Pseudomonas aeruginosa [1] = experiment: Antibacterial activity against Pseudomonas aeruginosa P363 assessed as mutant prevention concentration after overnight incubation
Escherichia coli [2] = experiment: Antibacterial activity against beta-lactamase-positive ESBL-positive Escherichia coli E456 incubated up to 7 days by agar dilution method; settings: E456, 168 h
How it was run: (§1)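 MIC by CLSI agar dilution, with quality-control strains in each run. Beta-lactamase status was set by 30 μg cefazolin Kirby-Bauer disk diffusion. ESBL status was set by cefotaxime and ceftazidime disks (30 μg) with and without clavulanic acid (10 μg).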

Klebsiella pneumoniae [3] = experiment: Antibacterial activity against beta-lactamase-negative Klebsiella pneumoniae E358 assessed as mutant prevention concentration after overnight incubation
Klebsiella pneumoniae [4] = experiment: Antibacterial activity against beta-lactamase-negative Klebsiella pneumoniae E362 incubated up to 7 days by agar dilution method; settings: E362, 168 h
Klebsiella pneumoniae [5] = experiment: Antibacterial activity against beta-lactamase-positive ESBL-negative Klebsiella pneumoniae E511 assessed as mutant prevention concentration after overnight incubation
How it was run: (§2)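 Overnight growth on blood trypticase soy agar (35°C, air) was resuspended in 0.9% saline and counted on drug-free Mueller-Hinton agar. […] Colonies were retested by agar dilution to confirm mutants. MPC was the lowest concentration preventing resistant-mutant growth.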

Pseudomonas aeruginosa [6] = experiment: Antibacterial activity against Pseudomonas aeruginosa P335 assessed as mutant prevention concentration after overnight incubation
Klebsiella pneumoniae [7] = experiment: Antibacterial activity against beta-lactamase-positive ESBL-negative Klebsiella pneumoniae E480 assessed as mutant prevention concentration after overnight incubation; how it was run: as §2
Pseudomonas aeruginosa [8] = experiment: Antibacterial activity against Pseudomonas aeruginosa P327 assessed as mutant prevention concentration after overnight incubation
Escherichia coli [9] = experiment: Antibacterial activity against beta-lactamase-negative Escherichia coli E409 […] by agar dilution method
Pseudomonas aeruginosa [10] = experiment: Antibacterial activity against Pseudomonas aeruginosa P365 assessed as mutant prevention concentration after overnight incubation
Klebsiella pneumoniae [11] = experiment: Antibacterial activity against beta-lactamase-positive ESBL-negative Klebsiella pneumoniae E473 assessed as mutant prevention concentration after overnight incubation; how it was run: as §2
Escherichia coli [12] = experiment: Antibacterial activity against beta-lactamase-positive ESBL-positive Escherichia coli E465 incubated up to 7 days by agar dilution method; settings: E465, 168 h; how it was run: as §1
Escherichia coli [13] = experiment: Antibacterial activity against beta-lactamase-positive ESBL-negative Escherichia coli E484 incubated up to 7 days by agar dilution method; settings: E484, 168 h
Escherichia coli [14] = experiment: Antibacterial activity against beta-lactamase-positive ESBL-negative Escherichia coli E484 assessed as mutant prevention concentration after overnight incubation; how it was run: as §2
Pseudomonas aeruginosa [15] = experiment: Antibacterial activity against Pseudomonas aeruginosa P340 assessed as mutant prevention concentration after overnight incubation
Klebsiella pneumoniae [16] = experiment: Antibacterial activity against beta-lactamase-positive ESBL-negative Klebsiella pneumoniae E479 assessed as mutant prevention concentration after overnight incubation; how it was run: as §2
Escherichia coli [17] = experiment: Antibacterial activity against beta-lactamase-positive ESBL-positive Escherichia coli E459 assessed as mutant prevention concentration after overnight incubation; how it was run: as §2
Klebsiella pneumoniae [18] = experiment: Antibacterial activity against beta-lactamase-negative Klebsiella pneumoniae E419 incubated up to 7 days by agar dilution method; settings: E419, 168 h
Escherichia coli [19] = experiment: Antibacterial activity against beta-lactamase-negative Escherichia coli E345 assessed as mutant prevention concentration after overnight incubation
Klebsiella pneumoniae [20] = experiment: Antibacterial activity against beta-lactamase-positive ESBL-negative Klebsiella pneumoniae E477 incubated up to 7 days by agar dilution method; settings: E477, 168 h
Klebsiella pneumoniae [21] = experiment: Antibacterial activity against beta-lactamase-negative Klebsiella pneumoniae E357 assessed as mutant prevention concentration after overnight incubation
Klebsiella pneumoniae [22] = experiment: Antibacterial activity against beta-lactamase-negative Klebsiella pneumoniae E360 assessed as mutant prevention concentration after overnight incubation
Pseudomonas aeruginosa [23] = experiment: Antibacterial activity against Pseudomonas aeruginosa P338 assessed as mutant prevention concentration after overnight incubation
Klebsiella pneumoniae [24] = experiment: Antibacterial activity against beta-lactamase-positive ESBL-positive Klebsiella pneumoniae E478 incubated up to 7 days by agar dilution method; settings: E478, 168 h
Klebsiella pneumoniae [25] = experiment: Antibacterial activity against beta-lactamase-negative Klebsiella pneumoniae E418 incubated up to 7 days by agar dilution method; settings: E418, 168 h
Klebsiella pneumoniae [26] = experiment: Antibacterial activity against beta-lactamase-positive ESBL-negative Klebsiella pneumoniae E511 incubated up to 7 days by agar dilution method; settings: E511, 168 h
Klebsiella pneumoniae [27] = experiment: Antibacterial activity against beta-lactamase-positive ESBL-positive Klebsiella pneumoniae E476 incubated up to 7 days by agar dilution method; settings: E476, 168 h
Klebsiella pneumoniae [28] = experiment: Antibacterial activity against beta-lactamase-positive ESBL-negative Klebsiella pneumoniae E509 assessed as mutant prevention concentration after overnight incubation; how it was run: as §2
Escherichia coli [29] = experiment: Antibacterial activity against beta-lactamase-negative Escherichia coli E424 […] by agar dilution method
Pseudomonas aeruginosa [30] = experiment: Antibacterial activity against Pseudomonas aeruginosa P369 assessed as mutant prevention concentration after overnight incubation
Escherichia coli [31] = experiment: Antibacterial activity against beta-lactamase-positive ESBL-positive Escherichia coli E460 assessed as mutant prevention concentration after overnight incubation; how it was run: as §2
Escherichia coli [32] = experiment: Antibacterial activity against beta-lactamase-positive ESBL-negative Escherichia coli E412 incubated up to 7 days by agar dilution method; settings: E412, 168 h; how it was run: as §1
Acinetobacter baumannii [33] = experiment: Antibacterial activity against Acinetobacter baumannii A910 assessed as mutant prevention concentration after overnight incubation
Klebsiella pneumoniae [34] = experiment: Antibacterial activity against beta-lactamase-positive ESBL-negative Klebsiella pneumoniae E481 assessed as mutant prevention concentration after overnight incubation; how it was run: as §2
Escherichia coli [35] = experiment: Antibacterial activity against beta-lactamase-positive ESBL-negative Escherichia coli E437 incubated up to 7 days by agar dilution method; settings: E437, 168 h; how it was run: as §1
Escherichia coli [36] = experiment: Antibacterial activity against beta-lactamase-positive ESBL-negative Escherichia coli E437 assessed as mutant prevention concentration after overnight incubation; how it was run: as §2
Klebsiella pneumoniae [37] = experiment: Antibacterial activity against beta-lactamase-positive ESBL-negative Klebsiella pneumoniae E507 incubated up to 7 days by agar dilution method; settings: E507, 168 h
How it was run: (§3)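 MPC determination: overnight cultures on blood trypticase soy agar at 35°C in air were resuspended in 0.9% saline, and CFU were counted on drug-free Mueller-Hinton agar. […] Growth was retested by agar dilution to confirm mutants. MPC was the lowest concentration preventing resistant-mutant growth.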

Pseudomonas aeruginosa [38] = experiment: Antibacterial activity against Pseudomonas aeruginosa P334 assessed as mutant prevention concentration after overnight incubation
Acinetobacter baumannii [39] = experiment: Antibacterial activity against Acinetobacter baumannii A896 assessed as mutant prevention concentration after overnight incubation
Acinetobacter baumannii [40] = experiment: Antibacterial activity against Acinetobacter baumannii A898 assessed as mutant prevention concentration after overnight incubation
Escherichia coli [41] = experiment: Antibacterial activity against beta-lactamase-negative Escherichia coli E425 assessed as mutant prevention concentration after overnight incubation
Acinetobacter baumannii [42] = experiment: Antibacterial activity against Acinetobacter baumannii A928 assessed as mutant prevention concentration after overnight incubation
Klebsiella pneumoniae [43] = experiment: Antibacterial activity against beta-lactamase-positive ESBL-negative Klebsiella pneumoniae E479 incubated up to 7 days by agar dilution method; settings: E479, 168 h; how it was run: as §3
Acinetobacter baumannii [44] = experiment: Antibacterial activity against Acinetobacter baumannii A929 assessed as mutant prevention concentration after overnight incubation
Klebsiella pneumoniae [45] = experiment: Antibacterial activity against beta-lactamase-negative Klebsiella pneumoniae E419 assessed as mutant prevention concentration after overnight incubation; how it was run: as §2

Work on C[C@@H](O)[C@H]1C(=O)N2C(C(=O)O)=C(S[C@@H]3CN[C@H](CNS(N)(=O)=O)C3)[C@H](C)[C@H]12 [DORIPENEM] yielded an MPC (Pseudomonas aeruginosa [1]) of 4 µg/mL, an MIC (Escherichia coli [2]) of 0.03 µg/mL (≈ 0.0713 µM) and an MPC (Klebsiella pneumoniae [3]) of 0.125 µg/mL. The MIC (Klebsiella pneumoniae [4]) was 0.06 µg/mL (≈ 0.143 µM), the MPC (Klebsiella pneumoniae [5]) was >64 µg/mL and the MPC (Pseudomonas aeruginosa [6]) was 16 µg/mL. The MPC (Klebsiella pneumoniae [7]) was 8 µg/mL, the MPC (Pseudomonas aeruginosa [8]) was 4 µg/mL and the MIC (Escherichia coli [9]) was 0.03 µg/mL (≈ 0.0713 µM). The MPC (Pseudomonas aeruginosa [10]) was 8 µg/mL, the MPC (Klebsiella pneumoniae [11]) was 8 µg/mL and the MIC (Escherichia coli [12]) was 0.03 µg/mL (≈ 0.0713 µM). It also gave an MIC (Escherichia coli [13]) of 2 µg/mL (≈ 4.76 µM), an MPC (Escherichia coli [14]) of 8 µg/mL and an MPC (Pseudomonas aeruginosa [15]) of 1 µg/mL. The MPC (Klebsiella pneumoniae [16]) was >64 µg/mL, the MPC (Escherichia coli [17]) was 0.125 µg/mL and the MIC (Klebsiella pneumoniae [18]) was 0.125 µg/mL (≈ 0.297 µM). It also gave an MPC (Escherichia coli [19]) of 0.06 µg/mL, an MIC (Klebsiella pneumoniae [20]) of 2 µg/mL (≈ 4.76 µM) and an MPC (Klebsiella pneumoniae [21]) of 0.125 µg/mL. For the same molecule, the MPC (Klebsiella pneumoniae [22]) was 0.125 µg/mL, the MPC (Pseudomonas aeruginosa [23]) was 4 µg/mL and the MIC (Klebsiella pneumoniae [24]) was 2 µg/mL (≈ 4.76 µM). The MIC (Klebsiella pneumoniae [25]) was 0.125 µg/mL (≈ 0.297 µM), the MIC (Klebsiella pneumoniae [26]) was 2 µg/mL (≈ 4.76 µM) and the MIC (Klebsiella pneumoniae [27]) was 2 µg/mL (≈ 4.76 µM). The MPC (Klebsiella pneumoniae [28]) was >64 µg/mL, the MIC (Escherichia coli [29]) was 0.03 µg/mL (≈ 0.0713 µM) and the MPC (Pseudomonas aeruginosa [30]) was 2 µg/mL. It also gave an MPC (Escherichia coli [31]) of 0.125 µg/mL, an MIC (Escherichia coli [32]) of 0.03 µg/mL (≈ 0.0713 µM) and an MPC (Acinetobacter baumannii [33]) of 4 µg/mL. The MPC (Klebsiella pneumoniae [34]) was 8 µg/mL, the MIC (Escherichia coli [35]) was 0.06 µg/mL (≈ 0.143 µM) and the MPC (Escherichia coli [36]) was 0.125 µg/mL. The MIC (Klebsiella pneumoniae [37]) was 2 µg/mL (≈ 4.76 µM), the MPC (Pseudomonas aeruginosa [38]) was >2 µg/mL and the MPC (Acinetobacter baumannii [39]) was 1 µg/mL. The MPC (Acinetobacter baumannii [40]) was 4 µg/mL, the MPC (Escherichia coli [41]) was 0.06 µg/mL and the MPC (Acinetobacter baumannii [42]) was 1 µg/mL. The MIC (Klebsiella pneumoniae [43]) was 4 µg/mL (≈ 9.51 µM), the MPC (Acinetobacter baumannii [44]) was 4 µg/mL and the MPC (Klebsiella pneumoniae [45]) was 0.25 µg/mL.
With C[C@@H](O)[C@H]1C(=O)N2C(C(=O)O)=C(S[C@@H]3CN[C@H](C(=O)N(C)C)C3)[C@H](C)[C@H]12 [MEROPENEM] the MPC (Pseudomonas aeruginosa [1]) was >8 µg/mL, the MIC (Escherichia coli [2]) was 0.03 µg/mL (≈ 0.0782 µM) and the MPC (Klebsiella pneumoniae [3]) was 0.06 µg/mL. It also gave an MIC (Klebsiella pneumoniae [4]) of 0.06 µg/mL (≈ 0.156 µM), an MPC (Klebsiella pneumoniae [5]) of 64 µg/mL and an MPC (Pseudomonas aeruginosa [6]) of 32 µg/mL. For the same molecule, the MPC (Klebsiella pneumoniae [7]) was 16 µg/mL, the MPC (Pseudomonas aeruginosa [8]) was 8 µg/mL and the MIC (Escherichia coli [9]) was 0.03 µg/mL (≈ 0.0782 µM). The MPC (Pseudomonas aeruginosa [10]) was 8 µg/mL, the MPC (Klebsiella pneumoniae [11]) was 16 µg/mL and the MIC (Escherichia coli [12]) was 0.06 µg/mL (≈ 0.156 µM). It also gave an MIC (Escherichia coli [13]) of 1 µg/mL (≈ 2.61 µM), an MPC (Escherichia coli [14]) of 16 µg/mL and an MPC (Pseudomonas aeruginosa [15]) of 4 µg/mL. It also gave an MPC (Klebsiella pneumoniae [16]) of 32 µg/mL, an MPC (Escherichia coli [17]) of 0.125 µg/mL and an MIC (Klebsiella pneumoniae [18]) of 0.06 µg/mL (≈ 0.156 µM). For the same molecule, the MPC (Escherichia coli [19]) was 0.06 µg/mL, the MIC (Klebsiella pneumoniae [20]) was 2 µg/mL (≈ 5.22 µM) and the MPC (Klebsiella pneumoniae [21]) was 0.125 µg/mL. The MPC (Klebsiella pneumoniae [22]) was 0.125 µg/mL, the MPC (Pseudomonas aeruginosa [23]) was >4 µg/mL and the MIC (Klebsiella pneumoniae [24]) was 2 µg/mL (≈ 5.22 µM). It also gave an MIC (Klebsiella pneumoniae [25]) of 0.06 µg/mL (≈ 0.156 µM), an MIC (Klebsiella pneumoniae [26]) of 4 µg/mL (≈ 10.4 µM) and an MIC (Klebsiella pneumoniae [27]) of 4 µg/mL (≈ 10.4 µM). For the same molecule, the MPC (Klebsiella pneumoniae [28]) was >64 µg/mL, the MIC (Escherichia coli [29]) was 0.03 µg/mL (≈ 0.0782 µM) and the MPC (Pseudomonas aeruginosa [30]) was >4 µg/mL. It also gave an MPC (Escherichia coli [31]) of 0.06 µg/mL, an MIC (Escherichia coli [32]) of 0.06 µg/mL (≈ 0.156 µM) and an MPC (Acinetobacter baumannii [33]) of 4 µg/mL. The MPC (Klebsiella pneumoniae [34]) was 16 µg/mL, the MIC (Escherichia coli [35]) was 0.06 µg/mL (≈ 0.156 µM) and the MPC (Escherichia coli [36]) was 0.125 µg/mL. For the same molecule, the MIC (Klebsiella pneumoniae [37]) was 4 µg/mL (≈ 10.4 µM), the MPC (Pseudomonas aeruginosa [38]) was >4 µg/mL and the MPC (Acinetobacter baumannii [39]) was 4 µg/mL. The MPC (Acinetobacter baumannii [40]) was 8 µg/mL, the MPC (Escherichia coli [41]) was 0.06 µg/mL and the MPC (Acinetobacter baumannii [42]) was 4 µg/mL. It also gave an MIC (Klebsiella pneumoniae [43]) of 8 µg/mL (≈ 20.9 µM), an MPC (Acinetobacter baumannii [44]) of 4 µg/mL and an MPC (Klebsiella pneumoniae [45]) of 0.125 µg/mL.
